The list is not random: actives were taken first. Their share in the collection is about 2.3%.
T cell HTS = modulators of CD8 T cell-vesicle binding, primary screen, mouse 2C CD8+ T cells, flow cytometry; 2C CD8+ T cell-vesicle binding; hits give low values; response (vesicle binding), % at 7 µM; hit rate 0.068% among 330,000; AID 2052, 2009;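 active means response, share of CD8 T cells binding vesicles, and their 90th percentile fluorescence all below set limits, cut at about 80% in these data, passing the limit was not always enough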;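 further: values below 100% mean blocked vesicle binding to the CD8+ T cells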
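Test system: purified 2C TCR transgenic mouse naive CD8+ T cells. Probe or stimulus: QL9-peptide-loaded Drosophila micro-vesicles bearing Ld, ICAM-1 and B7-1. Incubation: binding step 1.5 h, 37 °C, antibody labelling 20 min, ice. Measured by: flow cytometry of vesicle-bound cells.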
Pemphigus Ab inh = inhibitors of pemphigus antibody binding to DSG3, primary screen, biochemical, bead-based, flow cytometry, scFv-GFP | AID 588358, 2011 | hit rate 0.48% among 310,000 | binding (percent of control), % at 10 µM | DSG3-coupled beads, scFv-anti-DSG3-GFP binding; hits give low values;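 active means binding more than 3 SD below its plate's average and above zero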;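 further: hits lower antibody fragment binding to DSG3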
GPR7 antag = GPR7 receptor antagonists, primary screen, cell-based, fluorescence, single concentration; AID 1861, 2009; hit rate 1.1% among 290,000; inhibition, % at 4.4 µM; GPR7-expressing cells, fluorescence antagonist assay; in the data active means inhibition above about 16%, passing the limit was not always enough;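 further: cells stimulated with the agonist NPW; 0% = agonist with vehicle and 100% = vehicle without agonist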
CHT PAM = CHT positive allosteric modulators, primary screen, cell-based, membrane potential dye, choline EC20; High affinity choline transporter 1 (Homo sapiens), Q9GZV3; CHT-expressing cells; hits give high values; LV-AA mutant CHT in HEK293 cells; B-score at 10 µM; hit rate 0.49% among 310,000; AID 488977, 2010;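 active means initial fluorescence not abnormally high and integrated response B-score, plate-corrected, over 3 SD above library mean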
Target sequence (Q9GZV3 whole entry, looked up): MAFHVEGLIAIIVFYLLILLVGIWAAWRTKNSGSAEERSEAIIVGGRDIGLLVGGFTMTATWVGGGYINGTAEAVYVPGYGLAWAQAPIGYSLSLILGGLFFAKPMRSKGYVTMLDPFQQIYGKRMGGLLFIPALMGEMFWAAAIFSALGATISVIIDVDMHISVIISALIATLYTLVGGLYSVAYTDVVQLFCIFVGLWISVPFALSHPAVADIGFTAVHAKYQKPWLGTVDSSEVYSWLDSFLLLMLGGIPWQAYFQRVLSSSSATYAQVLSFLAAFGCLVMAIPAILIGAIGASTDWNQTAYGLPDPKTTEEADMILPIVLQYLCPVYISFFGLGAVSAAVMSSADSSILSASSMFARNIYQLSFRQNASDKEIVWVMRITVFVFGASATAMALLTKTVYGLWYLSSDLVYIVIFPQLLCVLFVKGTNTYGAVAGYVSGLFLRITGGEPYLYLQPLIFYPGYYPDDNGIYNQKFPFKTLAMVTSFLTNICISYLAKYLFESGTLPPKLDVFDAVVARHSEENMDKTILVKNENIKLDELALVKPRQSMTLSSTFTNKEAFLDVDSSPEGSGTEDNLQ
p-CIP stab down = p/CIP-EGFP fusion destabilizers, primary screen, fluorescence, F442A cells; hit rate 0.01% among 290,000; Q05BA5; decrease of EGFP signal, % at 10 µM; 16 h;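 active means EGFP signal decrease of at least 30% at 10 µM or well 3 SD below plate mean, unless failing retest; inactive means the rest, including hits failing retest or dose response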
CHT block = inhibitors of human choline transporter CHT; B-score at 10 µM; CHT-expressing cells, membrane potential dye, choline response; hits give low values; AID 488975, 2010; High affinity choline transporter 1 (Homo sapiens), Q9GZV3; hit rate 0.86% among 310,000;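 active means B-score over 3 SD under the library average, and starting fluorescence ratio not unusually high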;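 further: choline stimulus applied at its EC90 after an EC20 pre-addition; B-score computed on integrated fluorescence ratio after choline addition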
Numbers without * were called inactive.

`C#CCOCCOCCOCCNc1nc(N2CCN(C(=O)[C@H](CCCCN)n3cc([C@@H](N)CC(C)C)nn3)CC2)nc(N2CCN(C(=O)[C@H](Cc3ccc(O)cc3)n3cc([C@@H](N)CC(C)C)nn3)CC2)n1` gave T cell HTS 270, GPR7 antag -10, CHT PAM inactive, p-CIP stab down -7 and CHT block inactive.
Screening O=C(C1CC1)N(CCN(Cc1ccccc1)C(=O)C1CC1)Cc1ccccc1 returned T cell HTS 336, Pemphigus Ab inh 84, GPR7 antag 43*, CHT PAM inactive, p-CIP stab down -5 and CHT block inactive.
Screening Cc1cc(C)c2ccc(C)[n+]([O-])c2c1O returned T cell HTS 223, GPR7 antag -3, CHT PAM inactive, p-CIP stab down -11 and CHT block -20*.
For NS(=O)(=O)c1ccc(CCNC(=O)C2CCN(S(=O)(=O)c3cccc4cccnc34)CC2)cc1 the results were T cell HTS 54*, Pemphigus Ab inh 93, GPR7 antag -7, CHT PAM inactive, p-CIP stab down -4 and CHT block inactive.
For CCCCn1nc(C(=O)NC2CCCCC2)c2ccccc2c1=O the results were Pemphigus Ab inh 113.
Screening COc1ccccc1N(CC(=O)NCc1ccco1)S(=O)(=O)c1ccc(C)cc1 returned T cell HTS 161, Pemphigus Ab inh -60*, GPR7 antag -14, CHT PAM inactive, p-CIP stab down 4 and CHT block inactive.
For Cc1cc(C)c2[nH]c(=O)c(CN(Cc3cccs3)C(=S)NCC3CCCO3)cc2c1 (centres undefined) the results were T cell HTS inactive, Pemphigus Ab inh 85*, GPR7 antag -14, CHT PAM inactive, p-CIP stab down -13 and CHT block inactive.
Screening CC(Sc1nnc(N)s1)C(=O)Nc1ccc2c(c1)OCO2 (centres undefined) returned Pemphigus Ab inh 89*.
`Cc1ccc(S(=O)(=O)NNC(=O)Nc2ccc(Cl)cc2)cc1` gave T cell HTS 444, Pemphigus Ab inh 97, GPR7 antag -5, CHT PAM inactive, p-CIP stab down -6 and CHT block inactive.
COc1ccc(N(C(=O)C2COc3ccccc3O2)C(C(=O)NC2CCCCC2)c2ccccc2)cc1OC (centres undefined) was read as T cell HTS inactive, Pemphigus Ab inh 98, GPR7 antag -12, CHT PAM inactive, p-CIP stab down -6 and CHT block inactive.
Screening CC(C)=CCC/C(C)=C/CNC(=O)C[C@H]1C[C@H](C(=O)N2CCOCC2)[C@@]2(CCC3CCCC3)c3[nH]c4cc(CCC(=O)N(C)C)ccc4c3CCN2C1=O returned Pemphigus Ab inh 96.
CC(=O)c1ccc(N(CC(=O)NC2CCCCC2)C(=O)CNC(=O)c2ccco2)cc1 was read as T cell HTS 194, Pemphigus Ab inh 37*, GPR7 antag -4, CHT PAM inactive, p-CIP stab down 3 and CHT block inactive.
For COc1cccc(C(=O)N2CCN(Cc3ccccn3)CC2)c1 the results were T cell HTS 171, Pemphigus Ab inh 103, GPR7 antag 6, CHT PAM inactive, p-CIP stab down -5 and CHT block inactive.
Screening CCOc1ccc(OCc2ccc(C(=O)OCc3ccccn3)o2)cc1 returned T cell HTS 425, Pemphigus Ab inh 40*, GPR7 antag -4, CHT PAM inactive, p-CIP stab down 9 and CHT block inactive.
Screening COc1ccc(NC(=O)Cn2nnc(C(=O)NCc3ccccc3)c2N)cc1Cl returned T cell HTS 152, Pemphigus Ab inh 89*, GPR7 antag 5, CHT PAM inactive, p-CIP stab down -6 and CHT block inactive.
Screening COc1ccccc1NC(=O)NCc1nc(-c2ccc(C(F)(F)F)cc2)no1 returned T cell HTS 161, Pemphigus Ab inh 74*, GPR7 antag -12, CHT PAM inactive, p-CIP stab down 0 and CHT block inactive.
For C[C@@H]1CCCCO[C@H](CN(C)C(=O)Nc2ccc3c(c2)OCO3)[C@H](C)CN([C@@H](C)CO)C(=O)c2cc(NS(=O)(=O)c3ccc(Cl)cc3)ccc2O1 the results were Pemphigus Ab inh 100.
`CCOc1ccc(N/C(SCc2cccc([N+](=O)[O-])c2)=C(/C#N)C(N)=O)cc1` gave T cell HTS 141, Pemphigus Ab inh 98, GPR7 antag -8, CHT PAM inactive, p-CIP stab down -10 and CHT block inactive.
`Cc1cc(=O)oc2cc(OCc3ccc(C(=O)OCC(=O)NC4CCS(=O)(=O)C4)cc3)ccc12` (centres undefined) gave T cell HTS 75, Pemphigus Ab inh 70*, GPR7 antag 11, CHT PAM inactive, p-CIP stab down -1 and CHT block inactive.
Screening Cc1cc(=O)oc2cc(OCc3ccc(C(=O)OCC(=O)N(C)C4CCS(=O)(=O)C4)cc3)ccc12 (centres undefined) returned T cell HTS 391, Pemphigus Ab inh 104, GPR7 antag -6, CHT PAM inactive, p-CIP stab down -4 and CHT block inactive.
`COc1cc(OC)cc(N(C(=O)C2COc3ccccc3O2)C(C(=O)NC2CCCCC2)c2ccc(O)cc2)c1` (centres undefined) gave T cell HTS 171, Pemphigus Ab inh 76*, GPR7 antag -10, CHT PAM inactive, p-CIP stab down 4 and CHT block inactive.
For COc1ccc(-n2cc(C(=O)O)c3ccccc3c2=O)cc1 the results were T cell HTS 470, Pemphigus Ab inh 93, GPR7 antag -3, CHT PAM inactive, p-CIP stab down 4 and CHT block inactive.
Cc1cc(C)c(C)c(S(=O)(=O)N2CCNC(=O)C2)c1C was read as Pemphigus Ab inh 103.
For CCN(C(=O)Cn1c(=O)oc2ccccc21)c1cccc(C(F)(F)F)c1 the results were T cell HTS 52*, Pemphigus Ab inh 113, GPR7 antag -16, CHT PAM inactive, p-CIP stab down -2 and CHT block inactive.
COc1cc(CN(C)c2ncnc3sccc23)ccc1OC(F)F was read as T cell HTS 284, Pemphigus Ab inh 35*, GPR7 antag 13, CHT PAM inactive, p-CIP stab down -8 and CHT block inactive.
Screening CCOC(=O)c1sc(=N)n(-c2ccc(OC)cc2)c1C returned T cell HTS 281, Pemphigus Ab inh 94, GPR7 antag 6, CHT PAM inactive, p-CIP stab down 0 and CHT block inactive.
`CC(=O)OC[C@]12CC[C@H]3[C@@](C)(CC[C@H]4C(C)(C)CCC[C@]34C)[C@@H]1C[C@@H](C1=CC(=O)O[C@@H]1OC(C)=O)O2` gave T cell HTS 0.0*.
`Cc1cc(/C=N/NC(=O)c2cccc(F)c2)c(C)n1-c1ccccc1` gave T cell HTS 306, Pemphigus Ab inh 89, GPR7 antag -13, CHT PAM inactive, p-CIP stab down -6 and CHT block inactive.
N#Cc1cnc(=S)n(-c2cc(C(F)(F)F)cc(C(F)(F)F)c2)c1N was read as Pemphigus Ab inh 109.
Screening COC(=O)/C(=N/Nc1ccccc1C)Sc1nnc(C(O)c2ccccc2)n1-c1ccccc1 (centres undefined) returned T cell HTS 541, Pemphigus Ab inh 83, GPR7 antag -1, CHT PAM inactive, p-CIP stab down -33 and CHT block inactive.
Cc1ccc(S(=O)(=O)N(C)C)cc1NC(=O)C(C)OC(=O)CC1CC2CCC1C2 (centres undefined) was read as Pemphigus Ab inh 94.
Screening CN(Cc1ccccc1)C(=O)c1ccc(NC(=O)Cc2ccc(NC(=O)C3CCCN(S(=O)(=O)c4cccc([N+](=O)[O-])c4)C3)cc2)cc1 (centres undefined) returned Pemphigus Ab inh 100.
